The source of these data is ChEMBL document CHEMBL1143182, “Design and synthesis of DPP-IV inhibitors lacking the electrophilic nitrile group” (Bioorg Med Chem, 2008).

For assay [1], the target named is Dipeptidyl peptidase 4 (Rattus norvegicus, UniProt P14740). The assay can be described thus: Inhibition of DPP4 in rat plasma by fluorescence assay. In kind it is cell-free.
The test system of assay [2] is Rattus norvegicus. The assay can be described thus: Inhibition of DPP4 in Sprague-Dawley rat plasma at 3 mg/kg, po after 9 hrs. In kind it is functional.
The subject of assay [3] is Rattus norvegicus. The assay can be described thus: Inhibition of DPP4 in Sprague-Dawley rat plasma at 3 mg/kg, po after 30 mins. Type of assay: functional. The conditions noted are these: 0.5 h.
The species entered for assay [4] is Rattus norvegicus. The assay can be described thus: Reduction in plasma glucose level in Sprague-Dawley rat by oral glucose tolerance test. Type of assay: functional, organism-based. In a few lines: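 Male SD rats (400–460 g) fasted at least 20 h, dosed orally with 0.1, 0.3 or 1 mg/kg in 0.5% methyl cellulose (vehicle control) at −30 min. Oral glucose 1 g/kg at 0 min. Tail-vein blood at −5, 5, 10, 15, 30, 60, 120 min; plasma glucose by glucose oxidase peroxidase dye method.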

Activity calls are given as the source filed them. The rule behind the calls is not given here.

Sequence of Dipeptidyl peptidase 4 (P14740 whole entry): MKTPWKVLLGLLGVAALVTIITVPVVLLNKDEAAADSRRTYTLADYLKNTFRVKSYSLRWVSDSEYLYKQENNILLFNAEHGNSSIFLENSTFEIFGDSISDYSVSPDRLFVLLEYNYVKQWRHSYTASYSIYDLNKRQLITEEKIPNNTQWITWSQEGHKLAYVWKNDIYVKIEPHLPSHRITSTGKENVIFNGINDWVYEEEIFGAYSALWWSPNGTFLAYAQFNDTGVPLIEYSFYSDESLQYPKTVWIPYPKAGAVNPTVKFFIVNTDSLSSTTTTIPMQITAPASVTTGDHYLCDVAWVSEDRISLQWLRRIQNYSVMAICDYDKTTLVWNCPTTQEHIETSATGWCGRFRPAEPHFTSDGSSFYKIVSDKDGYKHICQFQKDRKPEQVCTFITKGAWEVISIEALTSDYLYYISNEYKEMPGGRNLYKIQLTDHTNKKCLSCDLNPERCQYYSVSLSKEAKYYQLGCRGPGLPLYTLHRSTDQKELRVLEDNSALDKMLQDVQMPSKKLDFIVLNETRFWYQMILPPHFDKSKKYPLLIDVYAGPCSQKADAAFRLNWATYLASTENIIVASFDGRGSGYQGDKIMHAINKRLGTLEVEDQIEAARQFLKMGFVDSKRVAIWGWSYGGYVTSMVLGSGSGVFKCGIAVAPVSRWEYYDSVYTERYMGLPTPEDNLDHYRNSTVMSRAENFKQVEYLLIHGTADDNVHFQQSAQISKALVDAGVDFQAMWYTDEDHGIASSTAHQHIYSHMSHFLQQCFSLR

As to `Cc1cc(N2CCN(C(=O)[C@@H]3CN[C@H](C(=O)N4CCCC4)C3)CC2)sn1`, 240 nM corresponded to half-maximal inhibition in assay [1] (IC50).
Turning to `Cc1nc(N2CCN(C(=O)[C@@H]3CN[C@H](C(=O)N4CCCC4)C3)CC2)no1`, the half-maximal inhibitory concentration (IC50) in assay [1] is 960 nM.
In the case of `O=C([C@@H]1CN[C@H](C(=O)N2CCCC2)C1)N1CCN(c2ncns2)CC1`, the figures for the inhibition in vivo at 3 mg/kg in assay [2] and in assay [3] were 56% and 85%, respectively. Further, inhibition in assay [1] was half-maximal at 45 nM (IC50).
Take `Cc1cnc(N2CCN(C(=O)[C@@H]3CN[C@H](C(=O)N4CCCC4)C3)CC2)s1`: in assay [1], the IC50 stood at 320 nM.
`O=C([C@@H]1CN[C@H](C(=O)N2CCCC2)C1)N1CCN(c2nc(C(F)(F)F)ns2)CC1`: the inhibition in vivo at 3 mg/kg in assay [2] stood at 54%; in assay [3], 91%. The same molecule showed an IC50 in assay [1] of 140 nM.
`Cc1nsc(N2CCCN(C(=O)[C@@H]3CN[C@H](C(=O)N4CCCC4)C3)CC2)n1` showed an IC50 in assay [1] of 760 nM.
In the case of `O=C([C@@H]1CN[C@H](C(=O)N2CCCC2)C1)N1CCN(c2nc(-c3ccccc3)ns2)CC1`, the inhibition in vivo at 3 mg/kg in assay [2] worked out at 11%; in assay [3], 64%. In assay [1], this molecule displayed an IC50 of 150 nM.
`Cc1nc(N2CCN(C(=O)[C@@H]3CN[C@H](C(=O)N4CCCC4)C3)CC2)sc1C` registered a half-maximal inhibitory concentration (IC50) in assay [1] of 510 nM.
For `Cc1nsc(N2CCN(C(=O)[C@@H]3CN[C@H](C(=O)N4CCCC4)C3)CC2)n1`, the inhibition in vivo at 3 mg/kg in assay [2] is 53%; in assay [3], 84%. Also, the half-maximal inhibitory concentration (IC50) in assay [1] was 58 nM.
Turning to `CCc1nsc(N2CCN(C(=O)[C@@H]3CN[C@H](C(=O)N4CCCC4)C3)CC2)n1`, the values for the inhibition in vivo at 3 mg/kg in assay [2] and in assay [3] were 47% and 80%, respectively. For the same molecule, the IC50 in assay [1] came to 120 nM.
For `Cc1nsc(N2CCN(C(=O)[C@H]3C[C@@H](C(=O)N4CCCC4)N[C@H]3C)CC2)n1` the same measures were 74%, 89% and 69 nM.
In the case of `Cc1nsc(N2CCN(C(=O)[C@@H]3CN[C@H](C(=O)N4CCSC4)C3)CC2)n1`, the inhibition in vivo at 3 mg/kg turned out to be 75% in assay [2] and 91% in assay [3]. In assay [1], this molecule registered an IC50 of 76 nM.
Regarding `Cc1nsc(N2CCN(C(=O)[C@H]3C[C@@H](C(=O)N4CCSC4)N[C@H]3C)CC2)n1`, the inhibition in vivo at 3 mg/kg in assay [2] came to 72%; in assay [3] it was 95%. The molecule further came in with a concentration for half-maximal inhibition (IC50) in assay [1] of 60 nM. Also, in assay [4], the outcome was Active.
In turn, `Cc1ncc(N2CCN(C(=O)[C@@H]3CN[C@H](C(=O)N4CCCC4)C3)CC2)s1` yielded an IC50 in assay [1] of 340 nM.
On to `CC(C)c1nsc(N2CCN(C(=O)[C@@H]3CN[C@H](C(=O)N4CCCC4)C3)CC2)n1`, for which the figures for the inhibition in vivo at 3 mg/kg in assay [2] and in assay [3] were 43% and 85%, respectively. The molecule also registered an IC50 in assay [1] of 190 nM.
Consider `CCCc1nsc(N2CCN(C(=O)[C@@H]3CN[C@H](C(=O)N4CCCC4)C3)CC2)n1`, for which the values for the inhibition in vivo at 3 mg/kg in assay [2] and in assay [3] were 48% and 81%, respectively. The IC50 in assay [1] came to 110 nM.
Regarding `Cc1nsc(C2CCN(C(=O)[C@@H]3CN[C@H](C(=O)N4CCCC4)C3)CC2)n1`, the IC50 in assay [1] came to 450 nM.
Take `COCc1nsc(N2CCN(C(=O)[C@@H]3CN[C@H](C(=O)N4CCCC4)C3)CC2)n1`: the inhibition in vivo at 3 mg/kg worked out at 41% in assay [2] and 52% in assay [3]. The same molecule had an IC50 in assay [1] of 49 nM.

For orientation: IC50 means the concentration at which inhibition is half-maximal. A lower IC50 goes with inhibition by little substance. A word on the inhibition in vivo: it is the share of the control response that was lost under treatment.
